Data reported in PMC11628833 (Acta Pharmaceutica Sinica. B, 2024).

Legend:
Assay type in all cases: cell-based
hTLR8 = molecular target: T1, hTLR8 (Homo sapiens, UniProt Q9NR97); assay: SEAP reporter assay in HEK-Blue hTLR8 cells
T1 sequence (Q9NR97 27-1041): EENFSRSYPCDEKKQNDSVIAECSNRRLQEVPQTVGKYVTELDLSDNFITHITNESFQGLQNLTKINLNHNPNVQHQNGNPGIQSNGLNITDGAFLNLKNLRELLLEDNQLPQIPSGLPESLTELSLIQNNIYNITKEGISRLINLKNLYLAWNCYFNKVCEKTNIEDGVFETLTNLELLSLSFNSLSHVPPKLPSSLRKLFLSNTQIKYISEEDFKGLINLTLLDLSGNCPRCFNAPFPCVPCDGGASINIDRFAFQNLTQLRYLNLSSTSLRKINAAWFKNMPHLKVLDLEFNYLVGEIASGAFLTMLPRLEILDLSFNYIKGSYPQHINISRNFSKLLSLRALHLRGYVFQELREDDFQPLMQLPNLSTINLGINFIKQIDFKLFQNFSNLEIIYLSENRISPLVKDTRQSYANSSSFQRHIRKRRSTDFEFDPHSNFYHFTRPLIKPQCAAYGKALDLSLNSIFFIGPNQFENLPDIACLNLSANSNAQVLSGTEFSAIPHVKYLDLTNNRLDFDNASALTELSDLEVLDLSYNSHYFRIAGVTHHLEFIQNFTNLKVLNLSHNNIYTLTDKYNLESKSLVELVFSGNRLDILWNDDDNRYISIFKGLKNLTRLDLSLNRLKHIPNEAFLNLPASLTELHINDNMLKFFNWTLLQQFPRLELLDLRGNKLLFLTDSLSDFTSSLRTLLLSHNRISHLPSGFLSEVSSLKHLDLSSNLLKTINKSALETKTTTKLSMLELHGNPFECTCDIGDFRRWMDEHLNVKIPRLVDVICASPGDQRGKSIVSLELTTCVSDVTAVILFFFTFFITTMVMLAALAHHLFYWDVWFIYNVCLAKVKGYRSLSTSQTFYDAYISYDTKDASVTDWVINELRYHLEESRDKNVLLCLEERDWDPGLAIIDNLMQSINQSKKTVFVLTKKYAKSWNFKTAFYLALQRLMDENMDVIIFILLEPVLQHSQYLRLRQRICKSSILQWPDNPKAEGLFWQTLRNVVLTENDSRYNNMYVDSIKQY

human TLR7 = molecular target: T2, human TLR7 (Homo sapiens, UniProt Q9NYK1); assay: SEAP reporter assay in HEK-Blue hTLR7 cells
T2 sequence (Q9NYK1 27-1049): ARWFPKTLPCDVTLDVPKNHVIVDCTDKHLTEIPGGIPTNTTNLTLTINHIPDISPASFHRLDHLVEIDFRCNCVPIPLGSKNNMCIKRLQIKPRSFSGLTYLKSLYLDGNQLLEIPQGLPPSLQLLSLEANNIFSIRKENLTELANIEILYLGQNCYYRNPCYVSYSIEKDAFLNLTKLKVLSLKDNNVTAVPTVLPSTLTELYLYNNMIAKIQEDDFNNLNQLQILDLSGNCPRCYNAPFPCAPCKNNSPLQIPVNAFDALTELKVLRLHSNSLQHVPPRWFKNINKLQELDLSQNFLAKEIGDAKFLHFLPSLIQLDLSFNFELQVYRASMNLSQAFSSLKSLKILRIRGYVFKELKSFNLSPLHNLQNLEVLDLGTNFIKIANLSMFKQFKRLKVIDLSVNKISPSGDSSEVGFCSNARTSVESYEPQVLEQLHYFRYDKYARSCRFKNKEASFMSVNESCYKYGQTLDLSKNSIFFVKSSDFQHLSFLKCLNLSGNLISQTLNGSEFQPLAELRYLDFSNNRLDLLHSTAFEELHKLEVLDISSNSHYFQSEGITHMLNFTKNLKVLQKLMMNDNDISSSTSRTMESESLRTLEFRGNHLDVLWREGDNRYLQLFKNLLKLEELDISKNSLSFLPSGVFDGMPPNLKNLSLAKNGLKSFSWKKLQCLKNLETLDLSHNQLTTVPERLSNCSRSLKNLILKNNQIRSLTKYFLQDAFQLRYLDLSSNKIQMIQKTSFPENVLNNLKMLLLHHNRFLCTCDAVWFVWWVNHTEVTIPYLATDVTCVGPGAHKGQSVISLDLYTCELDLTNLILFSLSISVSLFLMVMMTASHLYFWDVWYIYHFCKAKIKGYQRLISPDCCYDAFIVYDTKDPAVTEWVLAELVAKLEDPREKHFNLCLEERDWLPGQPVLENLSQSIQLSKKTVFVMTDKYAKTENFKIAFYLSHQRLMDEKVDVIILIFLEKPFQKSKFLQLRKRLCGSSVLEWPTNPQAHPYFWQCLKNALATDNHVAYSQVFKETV
Procedure, shortened: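 HEK-Blue hTLR7 cells (stable human TLR7 with SEAP reporter) were plated at 5 × 10^5 cells/mL in DMEM with 10% heat-inactivated FBS. They were treated with R848 and varying test compound concentrations at 37 °C for 20–24 h. Medium was mixed with QUANTI-Blue, incubated at 37 °C for about 30 min, and read at 620 nm. R848-only = 100% activation; untreated = 0%.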

TLR4 = TLR4 (Homo sapiens, UniProt O00206); assay: Specificity test in HEK-Blue TLR-overexpressing cells, TLR4; details: 5 μM S-1, HEK-Blue TLR cells, TLR-specific agonist
Sequence of TLR4 (O00206 24-839): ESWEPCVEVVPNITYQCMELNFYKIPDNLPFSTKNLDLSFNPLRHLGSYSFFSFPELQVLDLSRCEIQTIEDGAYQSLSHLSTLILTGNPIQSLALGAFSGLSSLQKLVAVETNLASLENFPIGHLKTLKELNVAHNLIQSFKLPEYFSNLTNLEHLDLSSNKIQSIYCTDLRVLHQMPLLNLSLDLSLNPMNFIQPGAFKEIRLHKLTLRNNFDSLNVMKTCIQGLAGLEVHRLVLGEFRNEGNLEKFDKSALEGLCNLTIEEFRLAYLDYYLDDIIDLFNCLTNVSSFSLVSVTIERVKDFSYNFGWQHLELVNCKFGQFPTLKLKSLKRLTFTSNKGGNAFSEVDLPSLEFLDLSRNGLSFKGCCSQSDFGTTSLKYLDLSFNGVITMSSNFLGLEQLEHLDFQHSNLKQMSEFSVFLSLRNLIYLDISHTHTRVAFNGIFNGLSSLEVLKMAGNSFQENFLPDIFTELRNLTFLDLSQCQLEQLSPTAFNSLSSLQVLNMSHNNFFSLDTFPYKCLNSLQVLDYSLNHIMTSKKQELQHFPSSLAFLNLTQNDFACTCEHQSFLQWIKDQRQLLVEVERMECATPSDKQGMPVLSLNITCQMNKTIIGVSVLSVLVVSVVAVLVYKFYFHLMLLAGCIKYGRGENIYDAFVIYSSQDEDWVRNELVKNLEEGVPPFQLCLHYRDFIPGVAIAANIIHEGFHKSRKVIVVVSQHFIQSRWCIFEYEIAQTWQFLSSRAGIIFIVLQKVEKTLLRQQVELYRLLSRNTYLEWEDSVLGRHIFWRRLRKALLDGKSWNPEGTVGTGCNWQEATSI
Sequence of TLR4 (Q9Y6Y9 17-160 partner limits assumed): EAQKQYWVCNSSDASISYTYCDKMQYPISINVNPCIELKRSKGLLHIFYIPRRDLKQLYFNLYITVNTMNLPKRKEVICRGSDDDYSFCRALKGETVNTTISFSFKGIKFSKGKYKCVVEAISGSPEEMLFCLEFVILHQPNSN

`O=C(c1ccc(Cl)cc1)N1CCN(c2ccc([N+](=O)[O-])c3ncccc23)CC1` [Compound S1] was tested, and the IC50 (hTLR8) was 130 ± 30 nM, the IC50 (human TLR7) was 790 ± 270 nM and the “inhibition of TLR4” value (TLR4) was “no obvious inhibition”.
